Active and inactive are the calls of the source. The calls are words filed in the database; no cut-off is given here.
Tests used:
[1] = test system: Root; assay: Drug metabolism in Geranium molle root assessed as transformation to p-coumaric acid at 20 uM after 14 days measured per gm of dry weight by LC-MS analysis; format: ADME; details: 336 h
In short: (§1)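 Pregerminated seeds, 14 per container, transplanted onto 0.5% agar medium containing biochanin A. Grown at 24 ± 1 °C under a 16 h light/8 h dark photoperiod and harvested 14 days after transplanting. Roots and shoots collected separately, blotted, washed twice, then freeze-dried. Tissue extracted by ASE at 40 °C and analysed by LC-ESI-MS against commercial standards. Two replicates per treatment.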

[2] = test system: Echinochloa crus-galli; assay: Phytotoxicity against Echinochloa crus-galli (barnyard grass) assessed as root growth inhibition at 100 to 400 uM after 2 weeks by agar medium bioassay; format: functional, organism-based
In short: (§2)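 Agar bioassay with eight biochanin A doses (0–400 µM). Seeds were pregerminated 48 h at room temperature, then 10 seedlings were placed per Petri dish and grown 2 weeks at 24 ± 1 °C under a 16 h light/8 h dark cycle. […]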

[3] = test system: Shoot; assay: Drug metabolism in Echinochloa crus-galli (barnyard grass) shoot assessed as transformation to genistein at 400 uM after 14 days measured per gm of dry weight by LC-MS analysis; format: ADME; details: 336 h; in short: as §1
[4] = test system: Root; assay: Drug metabolism in Geranium molle root assessed as transformation to pratensein at 400 uM after 14 days measured per gm of dry weight by LC-MS analysis; format: ADME; details: 336 h; in short: as §1
[5] = test system: Root; assay: Drug metabolism in Echinochloa crus-galli (barnyard grass) root assessed as transformation to pratensein at 20 uM after 14 days measured per gm of dry weight by LC-MS analysis; format: ADME; details: 336 h; in short: as §1
[6] = test system: Shoot; assay: Drug metabolism in Echinochloa crus-galli (barnyard grass) shoot assessed as transformation to dihydrobiochanin A at 400 uM after 14 days measured per gm of dry weight by LC-MS analysis; format: ADME; details: 336 h; in short: as §1
[7] = test system: Root; assay: Drug metabolism in Geranium molle root assessed as transformation to genistein at 20 uM after 14 days measured per gm of dry weight by LC-MS analysis; format: ADME; details: 336 h; in short: as §1
[8] = test system: Root; assay: Drug metabolism in Silene noctiflora root assessed as transformation to pratensein at 400 uM after 14 days measured per gm of dry weight by LC-MS analysis; format: ADME; details: 336 h; in short: as §1
[9] = test system: Root; assay: Drug metabolism in Echinochloa crus-galli (barnyard grass) root assessed as transformation to genistein at 400 uM after 14 days measured per gm of dry weight by LC-MS analysis; format: ADME; details: 336 h; in short: as §1
[10] = test system: Root; assay: Drug metabolism in Echinochloa crus-galli (barnyard grass) root assessed as transformation to sissotrin at 400 uM after 14 days measured per gm of dry weight by LC-MS analysis; format: ADME; details: 336 h; in short: as §1
[11] = test system: Root; assay: Drug metabolism in Silene noctiflora root assessed as transformation to sissotrin at 400 uM after 14 days measured per gm of dry weight by LC-MS analysis; format: ADME; details: 336 h; in short: as §1
[12] = test system: Shoot; assay: Drug uptake in Echinochloa crus-galli (barnyard grass) shoot at 400 uM after 14 days measured per gm of dry weight by LC-MS analysis; format: ADME; details: 336 h
In short: (§3)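 Pregerminated seeds (14 per container) were grown on 20 mL 0.5% agar medium containing biochanin A, at 24 ± 1 °C with a 16 h light/8 h dark cycle. There were two replicates per treatment: 14 containers for S. noctiflora, 9 for G. molle and E. crus-galli. At 14 days, roots and shoots were harvested separately, washed, blotted and freeze-dried. Extraction was ASE at 40 °C, 1600 psi, 3 cycles. Analysis was LC-ESI-MS SIM against standards.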

[13] = test system: Shoot; assay: Drug uptake in Echinochloa crus-galli (barnyard grass) shoot at 20 uM after 14 days measured per gm of dry weight by LC-MS analysis; format: ADME; details: 336 h; in short: as §3
[14] = test system: Shoot; assay: Drug metabolism in Silene noctiflora shoot assessed as transformation to dihydrobiochanin A at 400 uM after 14 days measured per gm of dry weight by LC-MS analysis; format: ADME; details: 336 h; in short: as §1
[15] = test system: Shoot; assay: Drug metabolism in Silene noctiflora shoot assessed as transformation to pratensein at 20 uM after 14 days measured per gm of dry weight by LC-MS analysis; format: ADME; details: 336 h; in short: as §1
[16] = test system: Root; assay: Drug metabolism in Echinochloa crus-galli (barnyard grass) root assessed as transformation to dihydrobiochanin A at 20 uM after 14 days measured per gm of dry weight by LC-MS analysis; format: ADME; details: 336 h; in short: as §1
[17] = test system: Shoot; assay: Drug metabolism in Silene noctiflora shoot assessed as transformation to pratensein at 400 uM after 14 days measured per gm of dry weight by LC-MS analysis; format: ADME; details: 336 h; in short: as §3
[18] = test system: Shoot; assay: Drug metabolism in Silene noctiflora shoot assessed as transformation to sissotrin at 20 uM after 14 days measured per gm of dry weight by LC-MS analysis; format: ADME; details: 336 h; in short: as §3
[19] = test system: Shoot; assay: Drug metabolism in Echinochloa crus-galli (barnyard grass) shoot assessed as transformation to dihydrobiochanin A at 20 uM after 14 days measured per gm of dry weight by LC-MS analysis; format: ADME; details: 336 h; in short: as §1
[20] = test system: Root; assay: Drug metabolism in Geranium molle root assessed as transformation to dihydrobiochanin A at 20 uM after 14 days measured per gm of dry weight by LC-MS analysis; format: ADME; details: 336 h; in short: as §1
[21] = test system: Root; assay: Drug metabolism in Echinochloa crus-galli (barnyard grass) root assessed as transformation to p-coumaric acid at 20 uM after 14 days measured per gm of dry weight by LC-MS analysis; format: ADME; details: 336 h; in short: as §1
[22] = test system: Root; assay: Drug uptake in Geranium molle root at 20 uM after 14 days measured per gm of dry weight by LC-MS analysis; format: ADME; details: 336 h; in short: as §3
[23] = test system: Root; assay: Drug uptake in Silene noctiflora root at 20 uM after 14 days measured per gm of dry weight by LC-MS analysis; format: ADME; details: 336 h; in short: as §3
[24] = test system: Amaranthus caudatus; assay: Phytotoxicity against Amaranthus caudatus assessed as root growth inhibition at 100 to 400 uM after 2 weeks by agar medium bioassay; format: functional, organism-based; in short: as §2
[25] = test system: Root; assay: Drug uptake in Silene noctiflora root at 400 uM after 14 days measured per gm of dry weight by LC-MS analysis; format: ADME; details: 336 h; in short: as §3
[26] = test system: Root; assay: Drug metabolism in Geranium molle root assessed as transformation to genistein at 400 uM after 14 days measured per gm of dry weight by LC-MS analysis; format: ADME; details: 336 h; in short: as §1
[27] = test system: Shoot; assay: Drug metabolism in Silene noctiflora shoot assessed as transformation to dihydrobiochanin A at 20 uM after 14 days measured per gm of dry weight by LC-MS analysis; format: ADME; details: 336 h; in short: as §1
[28] = test system: Root; assay: Drug metabolism in Echinochloa crus-galli (barnyard grass) root assessed as transformation to dihydrobiochanin A at 400 uM after 14 days measured per gm of dry weight by LC-MS analysis; format: ADME; details: 336 h; in short: as §1
[29] = test system: Root; assay: Drug metabolism in Silene noctiflora root assessed as transformation to genistein at 20 uM after 14 days measured per gm of dry weight by LC-MS analysis; format: ADME; details: 336 h; in short: as §1
[30] = test system: Shoot; assay: Drug uptake in Geranium molle shoot at 20 uM after 14 days measured per gm of dry weight by LC-MS analysis; format: ADME; details: 336 h; in short: as §3
[31] = test system: Root; assay: Drug metabolism in Geranium molle root assessed as transformation to dihydrobiochanin A at 400 uM after 14 days measured per gm of dry weight by LC-MS analysis; format: ADME; details: 336 h; in short: as §1
[32] = test system: Shoot; assay: Drug metabolism in Geranium molle shoot assessed as transformation to genistein at 20 uM after 14 days measured per gm of dry weight by LC-MS analysis; format: ADME; details: 336 h; in short: as §1
[33] = test system: Root; assay: Drug uptake in Echinochloa crus-galli (barnyard grass) root at 400 uM after 14 days measured per gm of dry weight by LC-MS analysis; format: ADME; details: 336 h; in short: as §3
[34] = test system: Shoot; assay: Drug metabolism in Geranium molle shoot assessed as transformation to dihydrobiochanin A at 400 uM after 14 days measured per gm of dry weight by LC-MS analysis; format: ADME; details: 336 h; in short: as §1

For COc1ccc(-c2coc3cc(O)cc(O)c3c2=O)cc1 [BIOCHANIN], the Drug metabolism [1] was 0.06 µmol, the Activity [2] was “inactive” and the Drug metabolism [3] was 0.2 µmol. The Drug metabolism [4] was 0.32 µmol, the Drug metabolism [5] was 0.38 µmol and the Drug metabolism [6] was 0.27 µmol. For the same compound, the Drug metabolism [7] was 0.05 µmol, the Drug metabolism [8] was 0.11 µmol and the Drug metabolism [9] was 0.12 µmol. It also gave a Drug metabolism [10] of 1 µmol, a Drug metabolism [11] of 2.99 µmol and a Drug uptake [12] of 0.67 µmol. It also gave a Drug uptake [13] of 0.05 µmol, a Drug metabolism [14] of 0.02 µmol and a Drug metabolism [15] of 0.1 µmol. For the same compound, the Drug metabolism [16] was 0.05 µmol, the Drug metabolism [17] was 0.06 µmol and the Drug metabolism [18] was 2.36 µmol. For the same compound, the Drug metabolism [19] was 0 µmol, the Drug metabolism [20] was 0.38 µmol and the Drug metabolism [21] was 0.15 µmol. For the same compound, the Drug uptake [22] was 9.93 µmol, the Drug uptake [23] was 4.65 µmol and the Activity [24] was “inactive”. The Drug uptake [25] was 4.54 µmol, the Drug metabolism [26] was 0.08 µmol and the Drug metabolism [27] was 0 µmol. The Drug metabolism [28] was 0.27 µmol, the Drug metabolism [29] was 0.08 µmol and the Drug uptake [30] was 1 µmol. For the same compound, the Drug metabolism [31] was 0.31 µmol, the Drug metabolism [32] was 0.09 µmol and the Drug uptake [33] was 2.13 µmol. It also gave a Drug metabolism [34] of 0.02 µmol.

From ChEMBL document CHEMBL3046081, “Phytotoxic effect, uptake, and transformation of biochanin A in selected weed species” (J Agric Food Chem, 2012)
